Data: ChEMBL document CHEMBL1139213, “Antimicrobial arylcoumarins from Asphodelus microcarpus” (2007)
Converted amounts (≈) assume the structure as drawn.

Legend:
Type in all cases: functional
[1] = test system: Staphylococcus aureus; test: Antibacterial activity against Staphylococcus aureus IAM1011
Procedure, shortened: (§1)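 Broth microdilution MIC. Bacteria grown 16 h on BHI agar, suspended in MH broth at about (3-6) × 10^6 cfu/mL. Test materials applied at 20–100 mg/mL (as stated, before dilution), serially 2-fold diluted, then mixed with the bacterial suspension. Incubated 24 h at 37°C before MIC read-out. Positive controls: ampicillin for S. aureus and E. coli, penicillin G for P. aeruginosa.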

[2] = test system: Escherichia coli; test: Antibacterial activity against Escherichia coli IAM1257; procedure, shortened: as §1
[3] = test system: Pseudomonas aeruginosa; test: Antibacterial activity against Pseudomonas aeruginosa IAM1058; procedure, shortened: as §1
[4] = test system: Candida albicans; test: Antifungal activity against Candida albicans IAM1099
[5] = test system: Botrytis cinerea; test: Antifungal activity against Botrytis cinerea IAM1069

Row | Molecule | MIC [1] [µg/mL] | MIC [2] [µg/mL] | MIC [3] [µg/mL] | MIC [4] [µg/mL] | MIC [5] [µg/mL] | Activity [5] [µg/mL]
1 | O=c1oc2cc(O)ccc2c(O)c1-c1ccc(O[C@@H]2O[C@H](CO)[C@@H](O)[C@H](O)[C@H]2O)cc1O | 128 (≈ 285 µM) | 128 (≈ 285 µM) | 256 (≈ 571 µM) | 512 (≈ 1140 µM) | 1020 (≈ 2280 µM) | 
2 | CC1(C)S[C@@H]2[C@H](NC(=O)[C@H](N)c3ccccc3)C(=O)N2[C@H]1C(=O)O [AMPICILLIN] | < 0.5 | 1 (≈ 2.86 µM) |  |  |  | 
3 | O=c1oc2cc(O)ccc2c(O)c1-c1ccc(O)cc1O [ASPHODELIN A] | 16 (≈ 55.9 µM) | 4 (≈ 14 µM) | 8 (≈ 27.9 µM) | 64 (≈ 224 µM) | 128 (≈ 447 µM) | 
4 | CC1(C)S[C@@H]2[C@H](NC(=O)Cc3ccccc3)C(=O)N2[C@H]1C(=O)O [PENICILLIN G] |  |  | 1 (≈ 2.99 µM) |  |  | 
5 | NYSTATIN |  |  |  | < 0.5 |  | < 0.5
